Assay results published in article PMC3215888 (Cancer Chemotherapy and Pharmacology, 2011).
pIC50: −log10 of the molar value. Read-outs that look alike come from different tables or passages of the source.

Assays:
[1] = system: KT-10 Wilms xenograft; assay type: in vivo, mice
Outline: (§1)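 Female CB17 scid mice bearing subcutaneous tumors, 10 per group. Dosed by oral gavage twice daily, 5 days weekly for 6 weeks, at 20.8, 10.4, 5.2 or 2.6 mg/kg, in 10% 2-hydroxypropyl-β-cyclodextrin/1% sodium bicarbonate. Event = quadrupled tumor volume; EFS by Kaplan–Meier, exact log-rank test. Per-mouse scores PD/SD/PR (≥50% regression)/CR (<0.10 cm3)/MCR; group median reported. PR, CR and MCR count as objective responses.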

[2] = system: A-673 Ewing sarcoma cell line; test: DIMSCAN in vitro testing, 96 h; assay type: cell-based; conditions: for pIC50: Homo sapiens, A673, 96 h
Outline: (§2)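 Neuroblastoma and Ewing sarcoma lines, STR-verified and maintained as in the originators' reports. Exposed for 96 h to test compound (DMSO stock diluted in medium) at 1 nM–10 μM. Viable cells quantified by fluorescein diacetate fluorescence with DIMSCAN digital image microscopy. Absolute IC50 = concentration giving 50% growth inhibition vs controls. Relative IC50 = concentration giving 50% of the maximum inhibitory effect.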

[3] = system: NB-SD Neuroblastoma xenograft; assay type: in vivo, mice
Outline: as §1

[4] = system: NB-1382 Neuroblastoma xenograft; assay type: in vivo, mice; conditions: 20.8 mg/kg
Outline: as §1

[5] = Plasma pharmacokinetics after a single oral dose, LC/MS/MS; assay type: in vivo, non-tumored scid mice; conditions: scid, mouse
[6] = system: CHLA-258 Ewing sarcoma cell line; test: DIMSCAN in vitro testing, 96 h; assay type: cell-based; conditions: for pIC50: 96 h
Outline: as §2

SMILES: COc1cc(Nc2ncc3c(n2)-c2ccc(Cl)cc2C(c2c(F)cccc2OC)=NC3)ccc1C(=O)O [MLN8237]
- EFS T/C ([1]; 2.6 mg/kg): 1.0
- EFS activity ([1]; 2.6 mg/kg): Low
- Estimate of median time to event ([1]; 2.6 mg/kg): 9.6 days
- Median group response ([1]; 2.6 mg/kg): PD1 (if the TGD value ≤1.5, that mouse was considered PD1)
- Response activity ([1]; 2.6 mg/kg): Low
- Tumor volume T/C ([1]; 2.6 mg/kg): 0.84
- Median RTV/hCD45 at end of study ([1]; 2.6 mg/kg): >4
- EFS T/C ([1]; 5.2 mg/kg): 1.7
- EFS activity ([1]; 5.2 mg/kg): Low
- Estimate of median time to event ([1]; 5.2 mg/kg): 16.0 days
- Median group response ([1]; 5.2 mg/kg): PD2 (if the TGD value >1.5, the mouse was considered PD2)
- Response activity ([1]; 5.2 mg/kg): Int
- Tumor volume T/C ([1]; 5.2 mg/kg): 0.71
- Median RTV/hCD45 at end of study ([1]; 5.2 mg/kg): >4
- EFS T/C ([1]; 10.4 mg/kg): 1.5
- EFS activity ([1]; 10.4 mg/kg): Low
- Estimate of median time to event ([1]; 10.4 mg/kg): 14.6 days
- Median group response ([1]; 10.4 mg/kg): PD1 (if the TGD value ≤1.5, that mouse was considered PD1)
- Response activity ([1]; 10.4 mg/kg): Low
- Tumor volume T/C ([1]; 10.4 mg/kg): 0.53
- Median RTV/hCD45 at end of study ([1]; 10.4 mg/kg): >4
- EFS T/C ([1]; 20.8 mg/kg): >4.4
- EFS activity ([1]; 20.8 mg/kg): High
- Median group response ([1]; 20.8 mg/kg): MCR
- Response activity ([1]; 20.8 mg/kg): High
- Tumor volume T/C ([1]; 20.8 mg/kg): 0.35
- Median RTV/hCD45 at end of study ([1]; 20.8 mg/kg): 0.0
- Ymin ([2]; A-673, minimum T/C): 13.1%
- pIC50 ([2]; read-out: Absolute IC50): 7.49
- pIC50 ([2]; read-out: Relative IC50): 7.52
- EFS T/C ([3]; 2.6 mg/kg): 1.6
- EFS activity ([3]; 2.6 mg/kg): Low
- Estimate of median time to event ([3]; 2.6 mg/kg): 15.2 days
- Median group response ([3]; 2.6 mg/kg): PD1 (if the TGD value ≤1.5, that mouse was considered PD1)
- Response activity ([3]; 2.6 mg/kg): Low
- Tumor volume T/C ([3]; 2.6 mg/kg): 0.59
- Median RTV/hCD45 at end of study ([3]; 2.6 mg/kg): >4
- EFS T/C ([3]; 5.2 mg/kg): 2.2
- EFS activity ([3]; 5.2 mg/kg): Int
- Estimate of median time to event ([3]; 5.2 mg/kg): 20.9 days
- Median group response ([3]; 5.2 mg/kg): PD2 (if the TGD value >1.5, the mouse was considered PD2)
- Response activity ([3]; 5.2 mg/kg): Int
- Tumor volume T/C ([3]; 5.2 mg/kg): 0.60
- Median RTV/hCD45 at end of study ([3]; 5.2 mg/kg): >4
- EFS T/C ([3]; 10.4 mg/kg): 3.9
- EFS activity ([3]; 10.4 mg/kg): Int
- Estimate of median time to event ([3]; 10.4 mg/kg): 37.5 days
- Median group response ([3]; 10.4 mg/kg): PD2 (if the TGD value >1.5, the mouse was considered PD2)
- Response activity ([3]; 10.4 mg/kg): Int
- Tumor volume T/C ([3]; 10.4 mg/kg): 0.50
- Median RTV/hCD45 at end of study ([3]; 10.4 mg/kg): >4
- EFS T/C ([3]; 20.8 mg/kg): >4.4
- EFS activity ([3]; 20.8 mg/kg): High
- Response activity ([3]; 20.8 mg/kg): Int
- Tumor volume T/C ([3]; 20.8 mg/kg): 0.47
- Median RTV/hCD45 at end of study ([3]; 20.8 mg/kg): 0.9
- EFS T/C [4]: >1.7
- Median group response [4]: PD2 (if the TGD value >1.5, the mouse was considered PD2)
- Response activity [4]: Int
- Tumor volume T/C [4]: 0.31
- Median RTV/hCD45 at end of study ([4]; RTV): 2.1
- concentration at 12 h ([5]; oral, 10 mg/kg): 1.2 µM
- concentration at 12 h ([5]; oral, 10.4 mg/kg): 1.2 µM
- AUC(0-t) ([5]; po, 10 mg/kg): 39 µM·h
- Cmax ([5]; po, 10 mg/kg, C max, single oral 10 mg/kg, mice): 15.8 µM
- AUC(0-t) ([5]; po, 10.4 mg/kg): 60.3 µM·h
- Cmax ([5]; po, 10.4 mg/kg): 24.8 µM
- Tmax ([5]; po, 10.4 mg/kg): 30 min
- AUC(0-t) ([5]; po, 20.8 mg/kg): 78.4 µM·h
- Tmax ([5]; po, 20.8 mg/kg): 30 min
- concentration at 12 h ([5]; po, 20.8 mg/kg): 1.8 µM
- pIC50 ([6]; read-out: Absolute IC50): 6.88
- pIC50 ([6]; read-out: Relative IC50): 7.09
- Ymin ([6]; CHLA-258, minimum T/C): 18.8%
